From PubChem
An excerpt weighted towards active compounds, which were near 3.3% of everything screened.
SENP6 inh: SENP6 protease inhibitors, primary screen, biochemical, luminescence, uHTS | Sentrin-specific protease 6 (Homo sapiens), Q9GZR1 | Recombinant SENP6 catalytic domain, aminoluciferin luminescence | actives 1.8% (n = 330,000) | inhibition, % at 10 µM;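 active = inhibition above about 50% at the single tested dose, limit read from the data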;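 also: plate controls were DMSO wells with enzyme for no effect and DMSO wells lacking enzyme for full effect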
Target sequence (Q9GZR1 628-1112 limits assumed): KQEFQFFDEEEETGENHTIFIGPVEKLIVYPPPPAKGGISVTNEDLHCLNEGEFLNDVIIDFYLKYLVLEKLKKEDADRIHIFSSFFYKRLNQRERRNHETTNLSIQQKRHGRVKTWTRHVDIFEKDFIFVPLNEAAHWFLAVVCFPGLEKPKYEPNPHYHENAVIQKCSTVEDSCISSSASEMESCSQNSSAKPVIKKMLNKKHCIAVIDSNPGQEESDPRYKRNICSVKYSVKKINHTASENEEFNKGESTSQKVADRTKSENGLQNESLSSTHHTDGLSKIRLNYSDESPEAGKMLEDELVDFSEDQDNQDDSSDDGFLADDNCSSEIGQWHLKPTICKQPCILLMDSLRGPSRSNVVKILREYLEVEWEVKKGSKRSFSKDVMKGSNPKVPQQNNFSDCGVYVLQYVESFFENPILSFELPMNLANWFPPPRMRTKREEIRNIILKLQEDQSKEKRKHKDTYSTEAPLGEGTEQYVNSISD
SENP8 block-1: human SENP8 protease inhibitors, primary screen, biochemical, fluorescence, Nedd8 protein substrate, uHTS; recombinant SENP8; actives 0.64% (n = 360,000); Sentrin-specific protease 8 (Homo sapiens), Q96LD8; inhibition, % at 20 µM; AID 602440, 2012; in the data active = inhibition mostly above about 40%, no sharp cut-off; inactive = mostly below about 27%
CendR NRP1 mod: modulators of CendR peptide binding to NRP-1, primary screen, biochemical, fluorescence polarization, uHTS; FAM-RPARPAR peptide binding to NRP-1; inhibition, % at 25 µM; actives 0.85% (n = 360,000);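 active = inhibition or corrected inhibition above about 18%, plus a signal ratio from 0.5 to 1.5, limit read from the data, passing the limit was not always enough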
SENP1 FRET inh: human SENP1 catalytic domain inhibitors, primary screen, biochemical, FRET, uHTS; recombinant SENP1 catalytic domain, CyPet-SUMO1-YPet FRET cleavage; inhibition, % at 10 µM; AID 624204, 2012; actives 0.21% (n = 360,000); Sentrin-specific protease 1 (Homo sapiens), Q9P0U3;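 active = inhibition at least 30% at 10 µM, raw YFP signal under a set limit, fluorescence ratio 0.5 to 1.5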;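 also: 0% = enzyme with DMSO and 100% = no enzyme wells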
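material = recombinant human SENP1 catalytic domain, His6-tagged | quantity = 20 pM enzyme | reagent = 25 nM SUMO1 FRET substrate | compound dosing = 10 µM single point, 0.5% DMSO | timing = 50 min enzyme reaction, room temperature, light-protected | detection = FRET, CFP and YFP emission | control set = no-enzyme low, enzyme-DMSO high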
SENP7 block: SENP7 protease inhibitors, primary screen, biochemical, luminescence, uHTS; AID 434973, 2010; inhibition, % at 5 µM; recombinant SENP7, Z-RLRGG-aminoluciferin luminescence, 40 min; actives 1.5% (n = 330,000);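 active = inhibition above about 50% at the single test dose, limit read from the data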;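 also: plate controls were DMSO with enzyme for no effect and no enzyme buffer wells for full effect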
SENP8 block-2: SENP8 protease inhibitors, primary screen, biochemical, luminescence. Sentrin-specific protease 8 (Homo sapiens), Q96LD8. purified SENP8, Z-RLRGG-aminoluciferin cleavage. inhibition, % at 10 µM. actives 1.2% (n = 330,000). AID 2540, 2010; in the data active = inhibition above about 50%
SENP8 conf: SENP8 protease inhibitors, retest, confirmation, biochemical, luminescence, single concentration; Recombinant SENP8, Z-RLRGG-aminoluciferin luminescence, 60 min; inhibition, % at 12.5 µM; AID 488912, 2010; shares compounds with SENP7 block; actives 40% (n = 6,200);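 active = mean inhibition across replicates above about 50%, limit read from the data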
SENP6 conf: SENP6 protease inhibitors, confirmation, biochemical, luminescence, single concentration; shares compounds with SENP7 block; recombinant SENP6, Z-RLRGG-aminoluciferin luminescence; inhibition, % at 12.5 µM; actives 58% (n = 6,200); AID 488915, 2010
SENP7 confirm: SENP7 protease inhibitors, retest, confirmation, biochemical, luminescence, single concentration. shares compounds with SENP7 block. recombinant SENP7, Z-RLRGG-aminoluciferin luminescence, 40 min. inhibition, % at 12.5 µM. actives 69% (n = 6,200). AID 488917, 2010
Casp3 SENP sel: caspase-3 protease inhibitors, confirmation, selectivity assay for SENP inhibitor project, biochemical, single concentration; shares compounds with SENP7 block; purified caspase-3, Z-DEVD-aminoluciferin luminescence, 60 min; inhibition, % at 12.5 µM; actives 60% (n = 6,200); AID 488918, 2010;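 active = mean inhibition above about 50%, limit read from the data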;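 also: plate controls were enzyme with DMSO for no effect and wells without caspase-3 for full effect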
Luc interf: luminescence interference (SENP counter-screen) | inhibition, % at 12.5 µM | actives 39% (n = 6,200) | Pre-incubated SENP8/Z-RLRGG-aminoluciferin, luciferase luminescence interference | shares compounds with SENP7 block;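 active = mean inhibition above about 50% when retested at one dose, limit read from the data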;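 also: plate controls were DMSO wells with completed reaction for no effect and substrate without enzyme for full effect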
* marks the source's active call; other numbers are inactive results; i = inactive; · = no result given.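 The calls were made as follows, unless noted: active = mean inhibition above about 50% in the one-dose retest (limit read from the data); inactive = the rest.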

SMILES	SENP6 inh	SENP8 block-1	CendR NRP1 mod	SENP1 FRET inh	SENP7 block	SENP8 block-2	SENP8 conf	SENP6 conf	SENP7 confirm	Casp3 SENP sel	Luc interf
CC(=O)Oc1cccc(/C=C2\Sc3ccccc3C2=O)c1	91*	-6	-7	-65	83*	89*	75*	94*	68*	41	23
CCCCNC1=CC(=O)C(=O)c2ccccc21	93*	85*	20	1	81*	86*	61*	87*	74*	91*	5
O=C(NNC(=S)Nc1ccccc1Cl)c1ccccc1Cl	73*	8	-3	0	50	74*	40	28	18	10	13
Cc1nc2ccc(C(=O)N(C)Cc3ccco3)cn2c1N(C)C(=O)CCc1ccccc1	·	-28	3	-1	·	·	·	·	·	·	·
O=C(Nc1ccc2c(c1)OCCO2)C(c1ccnc2ccccc12)N1CCC(Cc2ccccc2)CC1 (stereo unspecified)	·	14	0	-2	·	·	·	·	·	·	·
N=c1oc2cc(O)ccc2cc1C(=O)Nc1ccc(Cl)cc1	55*	-322	-52	-21	7	54*	-3	11	22	19	19
CSc1cnc2c(=O)n(C)c(=O)[nH]c2n1	6	-420	-4	-40	2	-4	·	·	·	·	·
C/C(=N\Nc1nncc2ccccc12)c1cccc(OC(F)F)c1	97*	26	9	2	100*	89*	68*	75*	82*	75*	15
CC(C)C[C@@H]1COc2cccc(N3CCC[C@H]3CO)c2S(=O)(=O)N1	·	-23	4	-1	·	·	·	·	·	·	·
O=C(O)COn1c(-c2ccc(Cl)cc2)nc2ccc(Cl)cc21	0	-7	6	2	-8	-7	·	·	·	·	·
COCCNC(=O)C1(C)CCN(C(=O)c2cccnc2Oc2ccccc2)C1 (stereo unspecified)	·	26	7	3	·	·	·	·	·	·	·
Fc1ccc(NC(=S)N2N=CCC2c2ccccc2)cc1 (stereo unspecified)	58*	26	4	1	38	25	38	31	66*	46	45
Cc1noc(C)c1NC(=O)N(C)C[C@@H]1OCc2cnnn2CCCC(=O)N([C@@H](C)CO)C[C@@H]1C	·	7	4	0	·	·	·	·	·	·	·
Cc1ccc(C(NC(N)=O)c2ccccc2)cc1 (stereo unspecified)	3	12	13	0	54*	9	4	1	-2	-2	-2
O=C(Nc1cccc(Cl)c1)c1cc(-c2ccco2)on1	83*	-5	-9	-2	87*	78*	36	81*	97*	77*	42
O=C(Nc1cc(C(=O)N2CCCC2)ccc1N1CCCC1)c1ccccc1F	13	6	7	-3	-1	1	·	·	·	·	·
CC1CC(C)CN(CCCNC(=O)C2CCN(S(=O)(=O)N3CCCCC3)CC2)C1 (stereo unspecified)	19	10	4	-2	101*	-4	7	8	-7	-2	-2
CC12CCC(O)CC1=CCC1C2CCC2(C)C(c3ccn[nH]3)CCC12 (stereo unspecified)	·	13	2	2	·	·	·	·	·	·	·
CC1CCCN(c2ncnc3c2cnn3-c2ccc(Cl)cc2)C1 (stereo unspecified)	94*	-10	0	-76	95*	94*	90*	94*	98*	92*	29
COC(=O)c1ccc(CNC(=O)C(C)N=C2NS(=O)(=O)c3ccccc32)cc1 (stereo unspecified)	8	10	15	0	-1	0	·	·	·	·	·
CN1CCn2cnc(C(=O)Nc3ccc(Cl)cc3)c2C1=O	·	12	-5	1	·	·	·	·	·	·	·
COc1ccc2[nH]c(-c3ccccc3)cc2c1	92*	-307	6	4	90*	86*	13	89*	99*	61*	27
CCOc1cc(/C=C2\SC(=S)N(N3CCOCC3)C2=O)ccc1O	-3	22	7	21	2	-3	·	·	·	·	·
COC(=O)c1ccccc1NC1OC(=O)c2ccccc21 (stereo unspecified)	-9	i	-5	-1	0	3	·	·	·	·	·
Cc1ccnc(Nc2nc(-c3ccc(O)c(O)c3)cs2)c1	3	14	8	1	-15	12	·	·	·	·	·
SMILES	SENP6 inh	SENP8 block-1	CendR NRP1 mod	SENP1 FRET inh	SENP7 block	SENP8 block-2	SENP8 conf	SENP6 conf	SENP7 confirm	Casp3 SENP sel	Luc interf
COc1ccc(OC)c(S(=O)(=O)Nc2ccc3c(c2)OCCO3)c1	·	10	7	1	·	·	·	·	·	·	·
Cn1nnc(-c2ccc(OCc3ccccc3F)cc2)n1	97*	8	-6	2	98*	91*	11	94*	101*	79*	22
CCCCOc1ccc(/C=C2/Sc3ccccc3C2=O)cc1	44	-245	35*	-19	71*	76*	3	18	15	12	8
O=C(NC(=S)Nc1ccc(S(=O)(=O)Nc2nccs2)cc1)c1cccc(F)c1	63*	9	-9	2	6	40	13	8	8	3	0
CC1CC(C)C(=NNC(N)=O)C(C(O)CC2CCC(=O)NC2=O)C1 (stereo unspecified)	·	-1	11	0	·	·	·	·	·	·	·
CSc1ccc(/C=C/C(=O)c2ccc(O)cc2)cc1	81*	-173	-76	-39	34	74*	69*	64*	42	23	50
Oc1ccc(Br)cc1CNc1cccc2cccnc12	78*	-8	-8	-12	70*	80*	9	29	7	2	1
O=C(Nc1ccccc1)Nc1ccc2c(c1)CCC2	84*	4	13	0	80*	62*	48	57*	91*	60*	81*
Cc1ccccc1Nc1cc2ccccc2c(=O)[nH]1	91*	1	-3	-17	95*	97*	92*	98*	95*	96*	14
